Test results reported in ChEMBL document CHEMBL4330070, “Design and synthesis of novel pyrimidine derivatives as potent antitubercular agents” (Eur J Med Chem, 2019).
Active and inactive are the calls of the source. No cut-off for these calls is given here.

How the values were obtained:
[1] = system: Mycobacterium tuberculosis; assay: Antimicrobial activity against autoluminescent Mycobacterium tuberculosis H37Ra infected in BALB/c mouse assessed as reduction in bacterial burden in lung at 300 mg/kg administered daily via gavage for 5 days and measured on day 6 by luminometric method; assay type: functional
Summary of the method: (§1)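 Mice grouped by similar RLU, four per group. Dosed by gavage daily from day 0 to day 5 in 0.5% CMC-Na, with vehicle, RIF 10 mg/kg and PZA 150 mg/kg controls. Lung or spleen burden read as log10 RLU, mean ± SD.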

[2] = system: Mycobacterium tuberculosis; assay: Antimicrobial activity against autoluminescent Mycobacterium tuberculosis H37Ra infected in BALB/c mouse assessed as reduction in bacterial burden in spleen at 300 mg/kg administered daily via gavage for 5 days and measured on day 6 by luminometric method; assay type: functional, organism-based; summary of the method: as §1
[3] = system: Mycobacterium tuberculosis; assay: Synergistic antimicrobial activity against autoluminescent Mycobacterium tuberculosis H37Ra assessed as test compound concentration causing ratio of drug treated RLU/untreated RLU less than 10% by measuring FICI at 0.0625 to 2 times MIC after 7 days in presence of sulfamethoxazole by luminometric method; assay type: functional
Summary of the method: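 Exponential-phase UAIRa in 7H9 without Tween 80 at 10,000-50,000 RLU/mL. Compound at 2-fold dilutions from 2×MIC to MIC/16, each combined with sulfamethoxazole at 16, 8, 4 or 2 µg/mL, with a 2% DMSO control. RLU read after 7 days at 37 °C. MIC taken as RLU drug/DMSO below 10%. FICI is the sum of MIC in combination over MIC alone for each drug.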

[4] = system: Mycobacterium tuberculosis; assay: Antimicrobial activity against autoluminescent Mycobacterium tuberculosis H37Ra assessed as test compound concentration causing ratio of drug treated RLU/untreated RLU less than 10% measured every day up to 6 days by luminometric method; assay type: functional; conditions: 144 h
Summary of the method: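 Autoluminescent marker-free H37Ra (UAIRa) grown in 7H9 with OADC and 0.05% Tween 80 until RLU exceeded 5 million/mL, then diluted to 10,000-50,000 RLU/mL in 7H9 without Tween 80. Compounds tested as 2-fold dilutions from 100 to 0.625 µg/mL, with DMSO 2% and rifampicin 1 µg/mL controls. RLU read daily to day 6. MIC is the lowest concentration giving RLU drug/DMSO below 10%.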

[5] = Toxicity in Balb/c mouse infected with Mycobacterium tuberculosis H37Ra assessed as mouse death at 300 mg/kg administered daily via gavage for 5 days; assay type: organism-based; conditions: in vivo, po, 120 h
Summary of the method: (§2)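 Female BALB/c mice aged 4-5 weeks infected by tail vein with autoluminescent H37Ra, four per group. Gavage daily from day 0 to day 5 in 0.5% CMC-Na vehicle. Deaths recorded over the 6-day treatment period and reported as percent survival.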

[6] = system: Mycobacterium tuberculosis; assay: Antimicrobial activity against autoluminescent Mycobacterium tuberculosis H37Ra infected in BALB/c mouse assessed as reduction in bacterial burden in lung at 100 to 300 mg/kg administered daily via gavage for 5 days and measured on day 6 by luminometric method; assay type: functional; summary of the method: as §1
[7] = system: Mycobacterium tuberculosis; assay: Antimicrobial activity against autoluminescent Mycobacterium tuberculosis H37Ra infected in BALB/c mouse assessed as reduction in bacterial burden in spleen at 100 to 300 mg/kg administered daily via gavage for 5 days and measured on day 6 by luminometric method; assay type: functional; summary of the method: as §1
[8] = Toxicity in Balb/c mouse infected with Mycobacterium tuberculosis H37Ra assessed as mouse death at 100 mg/kg administered daily via gavage for 5 days; assay type: organism-based; conditions: in vivo, po, 120 h; summary of the method: as §2
[9] = system: Mycobacterium tuberculosis; assay: Antimicrobial activity against autoluminescent Mycobacterium tuberculosis H37Ra infected in BALB/c mouse assessed as reduction in bacterial burden in spleen at 200 mg/kg administered daily via gavage for 5 days and measured on day 6 by luminometric method; assay type: functional, organism-based; summary of the method: as §1
[10] = Toxicity in Balb/c mouse infected with Mycobacterium tuberculosis H37Ra assessed as mouse death at 200 mg/kg administered daily via gavage for 5 days; assay type: organism-based; conditions: in vivo, po, 120 h; summary of the method: as §2
[11] = system: Mycobacterium tuberculosis; assay: Antimicrobial activity against autoluminescent Mycobacterium tuberculosis H37Ra infected in BALB/c mouse assessed as reduction in bacterial burden in lung at 200 mg/kg administered daily via gavage for 5 days and measured on day 6 by luminometric method; assay type: functional, organism-based; summary of the method: as §1

SMILES	MIC [4]	also measured
Cc1cc(Nc2ncc(Cl)c(Nc3ccccc3S(=O)(=O)C(C)C)n2)c(OC(C)C)cc1C1CCNCC1 [CERITINIB]	9 µM	Activity [1]: 1 log10RLU; Activity [2]: inactive; fractional inhibitory concentration index (FICI) [3]: 0.74; Activity [5]: Toxic
Cc1cc(Nc2ncc(Cl)c(N3CCCc4ccccc43)n2)c(OC(C)C)cc1C1CCNCC1	20 µM	–
Cc1cc(Nc2ncc(Cl)c(Nc3cc(C(F)(F)F)cc(C(F)(F)F)c3)n2)c(OC(C)C)cc1C1CCNCC1	17 µM	–
Cc1cc(Nc2ncc(Cl)c(Nc3cccc4ccccc34)n2)c(OC(C)C)cc1C1CCNCC1	5 µM	Activity [6]: 2 log10RLU; fractional inhibitory concentration index (FICI) [3]: 0.74; Activity [5]: Non-Toxic; Activity [7]: 0.5 log10RLU; Activity [8]: Non-Toxic
CC(C)S(=O)(=O)c1ccccc1Nc1nc(Nc2ccccc2O)ncc1Cl	> 200 µM	–
Cc1cc(Nc2ncc(Cl)c(N[C@H](C)c3ccccc3)n2)c(OC(C)C)cc1C1CCNCC1	10 µM	–
COc1ccc(CCNc2nc(Nc3cc(C)c(C4CCNCC4)cc3OC(C)C)ncc2Cl)cc1	5 µM	Activity [9]: inactive; fractional inhibitory concentration index (FICI) [3]: 1.24; Activity [10]: Toxic; Activity [11]: inactive
Cc1cc(Cc2ncc(Cl)c(NCCc3ccc(O)cc3)n2)c(OC(C)C)cc1C1CCNCC1	10 µM	–
COc1ccc(-c2cc(Nc3nc(Nc4cc(C)c(C5CCNCC5)cc4OC(C)C)ncc3Cl)ccc2OC)cc1	17 µM	–
Cc1cc(Nc2ncc(Cl)c(Nc3ccc(O)cc3)n2)c(OC(C)C)cc1C1CCNCC1	10 µM	–
Cc1cc(Nc2ncc(Cl)c(Nc3ccccc3O)n2)c(OC(C)C)cc1C1CCNCC1	≤ 10 µM	–
Cc1cc(Nc2ncc(Cl)c(Nc3ccc4ccccc4c3)n2)c(OC(C)C)cc1C1CCNCC1	10 µM	–
Cc1cc(Nc2ncc(Cl)c(Nc3ccccc3S(=O)(=O)C(C)C)n2)c(OC(C)C)cc1N1CCN(C)CC1	18 µM	–
Cc1cc(Nc2ncc(Cl)c(NCc3ccccc3)n2)c(OC(C)C)cc1C1CCNCC1	10 µM	–
Cc1cc(NS(=O)(=O)c2ccc(N)cc2)no1 [SULFAMETHOXAZOLE]	67 µM	–
CC(C)S(=O)(=O)c1ccccc1Nc1nc(Nc2ccc(Cl)cc2)ncc1Cl	> 200 µM	–
COc1ccc(Nc2ncc(Cl)c(Nc3ccccc3S(=O)(=O)C(C)C)n2)cc1	> 200 µM	–

SMILES	MIC [4]	also measured
Cc1cc(Nc2ncc(Cl)c(Nc3cccc(-c4ccccc4)c3)n2)c(OC(C)C)cc1C1CCNCC1	19 µM	–
Cc1cc(Nc2ncc(Cl)c(NCCc3ccc(F)cc3)n2)c(OC(C)C)cc1C1CCNCC1	10 µM	–
CC(C)S(=O)(=O)c1ccccc1Nc1nc(Nc2ccc(C(N)=O)cc2)ncc1Cl	> 200 µM	–
Cc1cc(Nc2ncc(Cl)c(NC(C)(C)Cc3ccc4ccccc4c3)n2)c(OC(C)C)cc1C1CCNCC1	18 µM	–
Cc1cc(Nc2ncc(Cl)c(NCCc3ccccc3)n2)c(OC(C)C)cc1C1CCNCC1	5 µM	Activity [9]: Active; fractional inhibitory concentration index (FICI) [3]: 0.74; Activity [5]: Non-Toxic; Activity [10]: Non-Toxic; Activity [11]: Active
CC(C)S(=O)(=O)c1ccccc1Nc1nc(Nc2ccccc2OCCCN2CCOCC2)ncc1Cl	> 150 µM	–
Cc1cc(Nc2ncc(Cl)c(NCCc3cccs3)n2)c(OC(C)C)cc1C1CCNCC1	10 µM	–
Cc1cc(Nc2ncc(Cl)c(Nc3ccc(C(N)=O)cc3)n2)c(OC(C)C)cc1C1CCNCC1	20 µM	–
Cc1cc(Nc2ncc(Cl)c(NC34CC5CC(CC(C5)C3)C4)n2)c(OC(C)C)cc1C1CCNCC1	20 µM	–
CC(C)S(=O)(=O)c1ccccc1Nc1nc(Nc2ccc(C#N)c(F)c2)ncc1Cl	> 200 µM	–
CC(C)S(=O)(=O)c1ccccc1Nc1nc(Nc2ccccc2C#N)ncc1Cl	> 200 µM	–
Cc1cc(Nc2ncc(Cl)c(Nc3ccccc3S(=O)(=O)C(C)C)n2)c(OC(C)C)cc1N1CCNCC1	9 µM	–
CC(C)S(=O)(=O)c1ccccc1Nc1nc(NCCc2ccc(Br)cc2)ncc1Cl	> 150 µM	–
Cc1cc(Nc2ncc(Cl)c(Nc3ccccc3S(=O)(=O)C(C)C)n2)c(OC(C)C)cc1N1CCOCC1	> 150 µM	–
Cc1cc(Nc2ncc(Cl)c(NC3CCCCC3)n2)c(OC(C)C)cc1C1CCNCC1	11 µM	–
COc1ccc(Nc2nc(Nc3cc(C)c(C4CCNCC4)cc3OC(C)C)ncc2Cl)cc1Br	9 µM	–
